Results on 5 compounds are retold here after ChEMBL document CHEMBL4765230, “Discovery of Orally Efficacious Phosphoinositide 3-Kinase δ Inhibitors with Improved Metabolic Stability” (J Med Chem, 2016).

Some results are limits rather than exact numbers.

Sequence of PI3-kinase p110-delta/p85-alpha (P27986 whole entry, one chain of several): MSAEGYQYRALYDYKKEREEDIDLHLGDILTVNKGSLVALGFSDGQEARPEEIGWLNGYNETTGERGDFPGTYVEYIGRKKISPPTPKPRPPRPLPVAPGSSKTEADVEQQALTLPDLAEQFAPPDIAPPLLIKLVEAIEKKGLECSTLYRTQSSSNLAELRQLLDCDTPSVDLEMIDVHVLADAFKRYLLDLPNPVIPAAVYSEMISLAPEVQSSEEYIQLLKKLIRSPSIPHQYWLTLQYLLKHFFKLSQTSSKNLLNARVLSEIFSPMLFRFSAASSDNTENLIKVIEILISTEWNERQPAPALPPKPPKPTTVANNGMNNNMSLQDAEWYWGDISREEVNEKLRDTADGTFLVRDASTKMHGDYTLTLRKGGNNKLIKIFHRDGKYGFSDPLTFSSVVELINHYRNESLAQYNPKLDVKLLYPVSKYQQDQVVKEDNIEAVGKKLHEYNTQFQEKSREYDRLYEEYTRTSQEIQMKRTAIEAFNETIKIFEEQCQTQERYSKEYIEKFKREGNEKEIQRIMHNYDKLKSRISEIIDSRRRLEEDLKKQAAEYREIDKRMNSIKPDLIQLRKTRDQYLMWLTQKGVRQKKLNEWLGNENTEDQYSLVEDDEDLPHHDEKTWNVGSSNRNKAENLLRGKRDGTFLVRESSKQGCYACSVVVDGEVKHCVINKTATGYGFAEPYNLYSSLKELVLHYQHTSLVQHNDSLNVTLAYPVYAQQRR

Tested on in one series: not listed separately
Description: Chemical stability of the compound at pH 2 phosphate buffer assessed as time required for 90% hydrolytic degradation at 100 ug/ml and 40 degreeC by UPLC-UV analysis. The class given is physicochemical. The note with it: in the assay text read “10% hydrolytic degradation” for “90% hydrolytic degradation”, dose 100 µg/ml. An outline of the steps:
(§1)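 Compound diluted from acetonitrile or DMSO stock to 100 μg/mL final in 50 mM phosphate buffer, pH 2 (or pH 7), ionic strength 0.15 M NaCl, 40 °C in autosampler. Timed injections analysed by reverse-phase UPLC-UV (220 nm); pseudo-first-order kobs from ln c vs time; t50 and t90 calculated.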
Consider `Cc1c(F)cncc1-n1c([C@H](C)Nc2nc(N)nc(N)c2C#N)nc2cccc(Cl)c2c1=O` (stereo in doubt; 27), for which the Time was 4.6 h.

For the compound `C[C@H](Nc1nc(N)nc(N)c1C#N)c1nc2cccc(Cl)c2c(=O)n1-c1cncc(F)c1`, the Time worked out at 0.5 h.

Regarding `CC[C@H](Nc1nc(N)nc(N)c1C#N)c1nc2cccc(Cl)c2c(=O)n1-c1cccnc1`, the Time turned out to be 0.65 h.

`Cc1ncccc1-n1c([C@H](C)Nc2nc(N)nc(N)c2C#N)nc2cccc(Cl)c2c1=O` (stereo in doubt; 23): the Time was 3.1 h.

For `N#Cc1c(N)nc(N)nc1N[C@H](c1nc2cccc(Cl)c2c(=O)n1-c1cccnc1)C1CC1`, the Time came out at 0.5 h.

For another series, the target named is PI3-kinase p110-alpha/p85-alpha (Homo sapiens, UniProt P42336). Kind of series: Inhibition of human full length PI3K p110alpha/p85alpha using […] as substrate measured after 30 mins by TR-FRET assay. The class given is protein-complex assay.
Sequence of PI3-kinase p110-alpha/p85-alpha (P27986 whole entry): as the sequence (P27986 whole entry, one chain of several) above
Sequence of PI3-kinase p110-alpha/p85-alpha (P42336 whole entry): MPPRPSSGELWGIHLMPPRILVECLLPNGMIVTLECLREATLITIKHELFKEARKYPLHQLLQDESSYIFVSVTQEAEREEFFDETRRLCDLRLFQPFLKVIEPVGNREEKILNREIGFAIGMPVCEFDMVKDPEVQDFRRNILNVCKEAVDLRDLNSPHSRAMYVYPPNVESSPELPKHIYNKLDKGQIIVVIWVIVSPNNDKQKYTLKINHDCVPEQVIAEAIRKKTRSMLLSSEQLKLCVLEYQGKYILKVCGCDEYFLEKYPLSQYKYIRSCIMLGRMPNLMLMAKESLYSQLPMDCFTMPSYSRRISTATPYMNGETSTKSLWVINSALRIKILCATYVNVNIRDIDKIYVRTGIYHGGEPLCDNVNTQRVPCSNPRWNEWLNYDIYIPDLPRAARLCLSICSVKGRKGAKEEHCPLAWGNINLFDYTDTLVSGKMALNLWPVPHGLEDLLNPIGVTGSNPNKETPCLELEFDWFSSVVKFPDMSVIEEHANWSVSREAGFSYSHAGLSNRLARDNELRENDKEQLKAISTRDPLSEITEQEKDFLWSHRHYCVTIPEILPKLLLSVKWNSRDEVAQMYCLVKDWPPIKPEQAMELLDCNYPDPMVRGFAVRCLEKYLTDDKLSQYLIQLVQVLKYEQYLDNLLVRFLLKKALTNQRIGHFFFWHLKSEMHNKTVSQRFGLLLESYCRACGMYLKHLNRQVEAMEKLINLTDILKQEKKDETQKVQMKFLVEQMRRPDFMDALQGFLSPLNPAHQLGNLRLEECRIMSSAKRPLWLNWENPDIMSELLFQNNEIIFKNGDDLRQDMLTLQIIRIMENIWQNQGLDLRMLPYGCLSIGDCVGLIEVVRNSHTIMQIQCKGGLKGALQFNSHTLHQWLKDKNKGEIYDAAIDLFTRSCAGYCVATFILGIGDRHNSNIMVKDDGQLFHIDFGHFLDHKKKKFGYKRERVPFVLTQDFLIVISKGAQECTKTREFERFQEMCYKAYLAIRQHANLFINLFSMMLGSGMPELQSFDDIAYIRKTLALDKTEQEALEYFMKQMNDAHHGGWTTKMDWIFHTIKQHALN
Conditions: not given; call rule not given here
A general note: TR-FRET usually uses a lanthanide donor and a delayed reading to cut background.
Usually IC50 stands for the point on the concentration scale where inhibition reaches its midpoint. Regarding `Cc1c(F)cncc1-n1c([C@H](C)Nc2nc(N)nc(N)c2C#N)nc2cccc(Cl)c2c1=O` (stereo in doubt; 27), the midpoint of inhibition, the IC50, lay at 1200 nM.

For `C[C@H](Nc1nc(N)nc(N)c1C#N)c1nc2cccc(Cl)c2c(=O)n1-c1cncc(F)c1`, the IC50 came out at 4300 nM.

`Cc1ncccc1-n1c([C@H](C)Nc2nc(N)nc(N)c2C#N)nc2cccc(Cl)c2c1=O` (stereo in doubt; 23) gave a concentration for half-maximal inhibition (IC50) of 1600 nM.

Tested on in another series: not listed separately
Description: Drug degradation at low pH. The class given is physicochemical.
Conditions: not given
An outline of the steps: as §1
`C[C@H](Nc1nc(N)nc(N)c1C#N)c1nc2cccc(Cl)c2c(=O)n1-c1cncc(F)c1`: the Drug degradation entry is “Active”.

With `CC[C@H](Nc1nc(N)nc(N)c1C#N)c1nc2cccc(Cl)c2c(=O)n1-c1cccnc1`, the Drug degradation result was “Active”.

Regarding `N#Cc1c(N)nc(N)nc1N[C@H](c1nc2cccc(Cl)c2c(=O)n1-c1cccnc1)C1CC1`, the Drug degradation entry is “Active”.

In the next series the target is Phosphatidylinositol 4,5-bisphosphate 3-kinase catalytic subunit gamma isoform (Homo sapiens, UniProt P48736). Description: Inhibition of human full length PI3K p110gamma using […] as substrate measured after 30 mins by TR-FRET assay.
Sequence of Phosphatidylinositol 4,5-bisphosphate 3-kinase catalytic subunit gamma isoform (P48736 whole entry, canonical isoform): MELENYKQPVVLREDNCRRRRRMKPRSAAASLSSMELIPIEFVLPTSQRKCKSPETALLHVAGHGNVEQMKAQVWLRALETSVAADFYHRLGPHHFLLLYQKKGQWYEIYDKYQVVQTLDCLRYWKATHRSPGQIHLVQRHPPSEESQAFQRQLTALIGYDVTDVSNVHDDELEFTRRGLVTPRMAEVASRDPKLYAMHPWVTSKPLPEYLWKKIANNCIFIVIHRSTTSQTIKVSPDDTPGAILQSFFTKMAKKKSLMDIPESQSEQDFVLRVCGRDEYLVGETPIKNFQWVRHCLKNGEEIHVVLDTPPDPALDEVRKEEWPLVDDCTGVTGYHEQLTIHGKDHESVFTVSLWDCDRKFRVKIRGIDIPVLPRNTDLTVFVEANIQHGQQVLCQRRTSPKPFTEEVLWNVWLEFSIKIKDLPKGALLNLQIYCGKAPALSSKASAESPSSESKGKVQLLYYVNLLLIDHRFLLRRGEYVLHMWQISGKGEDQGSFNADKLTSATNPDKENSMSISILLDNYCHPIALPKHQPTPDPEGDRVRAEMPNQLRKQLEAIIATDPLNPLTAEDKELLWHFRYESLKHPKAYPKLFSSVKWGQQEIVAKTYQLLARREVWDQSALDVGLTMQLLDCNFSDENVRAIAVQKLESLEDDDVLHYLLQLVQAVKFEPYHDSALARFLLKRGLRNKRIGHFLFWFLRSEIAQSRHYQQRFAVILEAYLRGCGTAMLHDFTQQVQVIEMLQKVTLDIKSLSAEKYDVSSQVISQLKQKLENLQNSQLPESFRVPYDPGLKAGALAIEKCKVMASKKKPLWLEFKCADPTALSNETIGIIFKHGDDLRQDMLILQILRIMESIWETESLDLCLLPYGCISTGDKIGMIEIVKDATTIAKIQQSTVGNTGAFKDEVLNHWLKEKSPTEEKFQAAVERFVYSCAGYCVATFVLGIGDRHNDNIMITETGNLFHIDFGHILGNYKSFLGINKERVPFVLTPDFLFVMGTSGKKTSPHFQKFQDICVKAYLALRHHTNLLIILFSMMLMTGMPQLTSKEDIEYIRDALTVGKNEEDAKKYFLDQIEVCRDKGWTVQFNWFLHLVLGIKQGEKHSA
Conditions: not given
On to `Cc1c(F)cncc1-n1c([C@H](C)Nc2nc(N)nc(N)c2C#N)nc2cccc(Cl)c2c1=O` (stereo in doubt; 27), for which the IC50 came out at 25 nM.

With `C[C@H](Nc1nc(N)nc(N)c1C#N)c1nc2cccc(Cl)c2c(=O)n1-c1cncc(F)c1`, half-maximal inhibition (IC50) required 150 nM.

`Cc1ncccc1-n1c([C@H](C)Nc2nc(N)nc(N)c2C#N)nc2cccc(Cl)c2c1=O` (stereo in doubt; 23) gave an IC50 of 160 nM.

Tested on in a further series: not listed separately
Kind of series: Chemical stability of the compound at pH 2 phosphate buffer assessed as time required for 50% hydrolytic degradation at 100 ug/ml and 40 degreeC by UPLC-UV analysis. The class given is physicochemical. The note with it: dose 100 µg/ml, read-out: Time (converted). An outline of the steps: as §1
In the case of `Cc1c(F)cncc1-n1c([C@H](C)Nc2nc(N)nc(N)c2C#N)nc2cccc(Cl)c2c1=O` (stereo in doubt; 27), the half-life at 100 ug/ml was 30 h.

Consider `C[C@H](Nc1nc(N)nc(N)c1C#N)c1nc2cccc(Cl)c2c(=O)n1-c1cncc(F)c1`, for which the half-life at 100 ug/ml is 3.6 h.

Regarding `CC[C@H](Nc1nc(N)nc(N)c1C#N)c1nc2cccc(Cl)c2c(=O)n1-c1cccnc1`, the half-life at 100 ug/ml was 4.3 h.

As for `Cc1ncccc1-n1c([C@H](C)Nc2nc(N)nc(N)c2C#N)nc2cccc(Cl)c2c1=O` (stereo in doubt; 23), the half-life at 100 ug/ml was 20 h.

For `N#Cc1c(N)nc(N)nc1N[C@H](c1nc2cccc(Cl)c2c(=O)n1-c1cccnc1)C1CC1`, the half-life at 100 ug/ml was 3.6 h.

The target in the next series is PI3K p110 beta/p85 alpha (Homo sapiens, UniProt P42338). Description: Inhibition of recombinant human full-length N-terminal His-tagged PI3K p110beta/p85alpha using […] as substrate measured after 30 mins by TR-FRET assay. The class given is protein-complex assay.
Sequence of PI3K p110 beta/p85 alpha (P27986 whole entry): as the sequence (P27986 whole entry, one chain of several) above
Sequence of PI3K p110 beta/p85 alpha (P42338 whole entry): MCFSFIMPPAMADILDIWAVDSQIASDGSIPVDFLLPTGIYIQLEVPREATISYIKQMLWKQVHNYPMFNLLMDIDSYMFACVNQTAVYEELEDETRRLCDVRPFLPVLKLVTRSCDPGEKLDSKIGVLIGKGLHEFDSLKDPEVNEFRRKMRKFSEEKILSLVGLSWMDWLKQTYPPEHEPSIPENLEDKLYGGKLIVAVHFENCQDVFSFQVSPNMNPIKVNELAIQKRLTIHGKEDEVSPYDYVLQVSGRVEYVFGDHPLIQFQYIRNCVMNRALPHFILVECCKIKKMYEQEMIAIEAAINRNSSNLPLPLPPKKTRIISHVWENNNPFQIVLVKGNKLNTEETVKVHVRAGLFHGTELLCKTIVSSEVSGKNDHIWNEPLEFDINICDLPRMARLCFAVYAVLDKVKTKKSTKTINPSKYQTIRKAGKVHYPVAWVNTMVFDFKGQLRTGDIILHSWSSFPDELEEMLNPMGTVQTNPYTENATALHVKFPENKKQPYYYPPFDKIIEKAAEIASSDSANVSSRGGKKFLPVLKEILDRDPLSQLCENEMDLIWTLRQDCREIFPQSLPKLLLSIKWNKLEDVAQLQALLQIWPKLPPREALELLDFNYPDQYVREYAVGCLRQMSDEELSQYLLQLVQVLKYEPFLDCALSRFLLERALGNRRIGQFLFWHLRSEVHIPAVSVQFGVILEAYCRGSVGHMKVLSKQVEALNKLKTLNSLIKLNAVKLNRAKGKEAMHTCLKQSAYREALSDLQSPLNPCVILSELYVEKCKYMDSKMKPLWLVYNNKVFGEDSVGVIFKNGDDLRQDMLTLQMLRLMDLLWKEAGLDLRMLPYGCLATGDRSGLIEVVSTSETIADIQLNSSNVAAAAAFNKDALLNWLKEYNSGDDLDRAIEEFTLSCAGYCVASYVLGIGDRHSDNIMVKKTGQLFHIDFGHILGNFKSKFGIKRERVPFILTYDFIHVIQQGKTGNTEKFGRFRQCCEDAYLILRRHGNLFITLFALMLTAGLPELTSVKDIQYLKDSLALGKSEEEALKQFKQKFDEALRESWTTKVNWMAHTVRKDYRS
Conditions: not given
In the case of `Cc1c(F)cncc1-n1c([C@H](C)Nc2nc(N)nc(N)c2C#N)nc2cccc(Cl)c2c1=O` (stereo in doubt; 27), the IC50 was 120 nM.

With `C[C@H](Nc1nc(N)nc(N)c1C#N)c1nc2cccc(Cl)c2c(=O)n1-c1cncc(F)c1`, the IC50 was 740 nM.

As to `Cc1ncccc1-n1c([C@H](C)Nc2nc(N)nc(N)c2C#N)nc2cccc(Cl)c2c1=O` (stereo in doubt; 23), the IC50 was determined as 350 nM.

Tested on in the next series: not listed separately
Kind of series: Selectivity index, ratio of IC50 for inhibition of recombinant human full-length N-terminal His-tagged PI3K p110beta/p85alpha to IC50 for inhibition of human full length PI3K p110delta/p85alpha.
Conditions: not given
Turning to `C[C@H](Nc1nc(N)nc(N)c1C#N)c1nc2cccc(Cl)c2c(=O)n1-c1cncc(F)c1`, the Ratio IC50 worked out at 430.

For another series, the target named is T1, Phosphatidylinositol 4,5-bisphosphate 3-kinase catalytic subunit delta isoform (Homo sapiens, UniProt O00329).
T1 sequence (O00329 whole entry): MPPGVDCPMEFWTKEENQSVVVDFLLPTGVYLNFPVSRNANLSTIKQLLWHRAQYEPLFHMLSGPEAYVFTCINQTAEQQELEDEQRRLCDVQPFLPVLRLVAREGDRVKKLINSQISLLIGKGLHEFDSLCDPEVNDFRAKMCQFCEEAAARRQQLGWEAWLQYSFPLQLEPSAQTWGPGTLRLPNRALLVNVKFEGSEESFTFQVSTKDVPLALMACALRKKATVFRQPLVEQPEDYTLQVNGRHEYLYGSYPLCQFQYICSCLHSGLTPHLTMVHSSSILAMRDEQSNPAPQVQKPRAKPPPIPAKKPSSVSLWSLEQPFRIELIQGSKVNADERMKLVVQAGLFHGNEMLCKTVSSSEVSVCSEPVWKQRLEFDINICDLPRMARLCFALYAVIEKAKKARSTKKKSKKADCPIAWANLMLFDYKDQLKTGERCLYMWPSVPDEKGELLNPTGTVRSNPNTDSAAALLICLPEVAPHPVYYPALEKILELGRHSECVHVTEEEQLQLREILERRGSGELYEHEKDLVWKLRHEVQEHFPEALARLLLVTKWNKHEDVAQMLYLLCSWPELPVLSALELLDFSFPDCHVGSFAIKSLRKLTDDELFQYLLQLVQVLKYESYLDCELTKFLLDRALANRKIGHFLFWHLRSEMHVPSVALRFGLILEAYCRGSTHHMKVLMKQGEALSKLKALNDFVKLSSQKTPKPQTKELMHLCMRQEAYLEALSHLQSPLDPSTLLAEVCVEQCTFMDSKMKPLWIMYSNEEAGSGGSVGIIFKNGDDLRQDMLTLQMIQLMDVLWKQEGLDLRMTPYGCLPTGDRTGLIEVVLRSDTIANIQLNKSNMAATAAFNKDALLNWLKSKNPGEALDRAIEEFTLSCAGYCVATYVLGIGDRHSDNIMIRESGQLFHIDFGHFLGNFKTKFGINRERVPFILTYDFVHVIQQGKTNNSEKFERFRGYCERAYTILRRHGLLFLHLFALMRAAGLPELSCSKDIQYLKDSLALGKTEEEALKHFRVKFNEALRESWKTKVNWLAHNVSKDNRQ
Description: Inhibition of PI3Kdelta in human whole blood assessed as reduction in anti-FCepsilonR1 mAb-stimulated basophil activation preincubated for 60 mins followed by anti-FCepsilonR1 mAb stimulation and measured after 25 mins by flow cytometry analysis. The class given is tissue-based.
Conditions: not given
On the technique in general: Flow cytometry measures light scatter and fluorescence of single cells or particles in a stream.
What is called EC50 is the concentration that produces a half-maximal response. Turning to `C[C@H](Nc1nc(N)nc(N)c1C#N)c1nc2cccc(Cl)c2c(=O)n1-c1cncc(F)c1`, the EC50 amounted to 1.2 nM.

Tested on in a further series: not listed separately
Description: Chemical stability assessed as time taken for hydrolytic degradation at pH 2. Conditions: buffer. The class given is physicochemical. An outline of the steps: as §1
For the compound `Cc1c(F)cncc1-n1c([C@H](C)Nc2nc(N)nc(N)c2C#N)nc2cccc(Cl)c2c1=O` (stereo in doubt; 27), the Time is more than 3 h.

In the case of `Cc1ncccc1-n1c([C@H](C)Nc2nc(N)nc(N)c2C#N)nc2cccc(Cl)c2c1=O` (stereo in doubt; 23), the Time is more than 3 h.

Tested on in a further series: not listed separately
Kind of series: Thermal stability of compound assessed as half life at 40 degreeC measured over 72 hrs by HPLC analysis. The class given is physicochemical.
Conditions: not given
With `Cc1c(F)cncc1-n1c([C@H](C)Nc2nc(N)nc(N)c2C#N)nc2cccc(Cl)c2c1=O` (stereo in doubt; 27), the half-life was 1750 h.

Another series addresses PI3-kinase p110-delta/p85-alpha (Homo sapiens, UniProt O00329). Kind of series: Inhibition of human full length PI3K p110delta/p85alpha using […] as substrate measured after 30 mins by TR-FRET assay. The class given is protein-complex assay.
Conditions: not given
As to `Cc1c(F)cncc1-n1c([C@H](C)Nc2nc(N)nc(N)c2C#N)nc2cccc(Cl)c2c1=O` (stereo in doubt; 27), the IC50 is 0.3 nM.

In turn, `C[C@H](Nc1nc(N)nc(N)c1C#N)c1nc2cccc(Cl)c2c(=O)n1-c1cncc(F)c1` had an IC50 of 1.7 nM.

In turn, `Cc1ncccc1-n1c([C@H](C)Nc2nc(N)nc(N)c2C#N)nc2cccc(Cl)c2c1=O` (stereo in doubt; 23) displayed an IC50 of 1.3 nM.
